Values after ≈ are worked out from the molar mass of the structure shown.
Columns and labels:
[1] = AUCall in C57 Black mouse kidney at 10 mg/kg, po; assay type: ADME, organism-based; parameters: dose 10 mg/kg
How it was run: (§1)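 Male C57BL/6 mice were given a single 10 mg/kg dose either intravenously or orally. The oral and IV solutions were formulated in 10% DMSO, 10% cremaphor and 80% saline. Concentrations in plasma and in the tissues collected were determined after dosing, with n = 3 per route. Values are given as mean ± SEM.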

[2] = AUClast in C57 Black mouse kidney at 10 mg/kg, iv; assay type: ADME, organism-based; parameters: route intravenous, time 0 - last, dose 10 mg/kg; how it was run: as §1
[3] = AUCinfinity in C57 Black mouse liver at 10 mg/kg, po; assay type: ADME, organism-based; parameters: time infinity, route oral, dose 10 mg/kg; how it was run: as §1
[4] = AUCinfinity in C57 Black mouse muscle at 10 mg/kg, iv; assay type: ADME, organism-based, Muscle tissue; parameters: time infinity, route intravenous, dose 10 mg/kg; how it was run: as §1
[5] = Half life in C57 Black mouse plasma at 10 mg/kg, iv; assay type: ADME, organism-based
How it was run: (§2)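 Male C57BL/6 mice (n = 3) dosed at 10 mg/kg by IV or oral (PO) route. Dosing solutions were formulated in 10% DMSO, 10% cremaphor and 80% saline. Compound levels were measured in plasma and tissues over time, and values are given as mean ± SEM.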

[6] = Half life in C57 Black mouse brain at 10 mg/kg, po; assay type: ADME, organism-based; how it was run: as §1
[7] = AUCall in C57 Black mouse liver at 10 mg/kg, iv; assay type: ADME, organism-based; parameters: dose 10 mg/kg; how it was run: as §1
[8] = Tmax in C57 Black mouse brain at 10 mg/kg, iv; assay type: ADME, organism-based; how it was run: as §2
[9] = Tmax in C57 Black mouse muscle at 10 mg/kg, iv; assay type: ADME, organism-based, Muscle tissue; how it was run: as §2
[10] = Half life in C57 Black mouse spleen at 10 mg/kg, iv; assay type: ADME, organism-based; how it was run: as §2
[11] = AUCinfinity in C57 Black mouse plasma at 10 mg/kg, iv; assay type: ADME, organism-based; parameters: route intravenous, time infinity, dose 10 mg/kg; details: in vivo; how it was run: as §1
[12] = Half life in C57 Black mouse liver at 10 mg/kg, po; assay type: ADME, organism-based; how it was run: as §2
[13] = Tmax in C57 Black mouse liver at 10 mg/kg, iv; assay type: ADME, organism-based; how it was run: as §2
[14] = AUCall in C57 Black mouse muscle at 10 mg/kg, iv; assay type: ADME, organism-based, Muscle tissue; parameters: dose 10 mg/kg; how it was run: as §1
CYP3A4 = CYP3A4 (Homo sapiens, UniProt P08684); test: Inhibition of human CYP3A4 using fluorogenic substrate incubated for 60 mins in presence of NADPH by fluorescence assay relative to control; assay type: ADME; details: probe fluorogenic substrate
How it was run: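 Baculosomes each expressing a single cDNA-derived human P450 isozyme were incubated with compound at 10 µM, a fluorogenic substrate and NADPH. Incubation was at 37 °C for at least 60 min before fluorescence was read, n = 3.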

[15] = AUCinfinity in C57 Black mouse liver at 10 mg/kg, iv; assay type: ADME, organism-based; parameters: route intravenous, time infinity, dose 10 mg/kg; how it was run: as §1
[16] = AUClast in C57 Black mouse liver at 10 mg/kg, po; assay type: ADME, organism-based; parameters: time 0 - last, route oral, dose 10 mg/kg; how it was run: as §1
[17] = Cmax in C57 Black mouse plasma at 10 mg/kg, po; assay type: ADME, organism-based; parameters: route oral, dose 10 mg/kg; how it was run: as §1
[18] = Thermodynamic solubility of compound in PBS at 1 mg/ml after 24 hrs by LC-MS/MS analysis; assay type: physicochemical; details: read-out: Therm_solubility
How it was run: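 Compound was equilibrated at 1 mg/mL and at 0.1 mg/mL in PBS containing 5% (v/v) DMSO, for 24 h at 21 °C. Samples were centrifuged at 15,000 g for 10 min and the supernatant was quantified by LC-MS/MS, n = 3.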

[19] = Clearance in C57 Black mouse plasma at 10 mg/kg, iv; assay type: ADME, organism-based; details: in vivo; how it was run: as §1
[20] = AUClast in C57 Black mouse plasma at 10 mg/kg, iv; assay type: ADME, organism-based; parameters: route intravenous, time 0 - last, dose 10 mg/kg; how it was run: as §1
[21] = Intrinsic clearance in human hepatocytes at 1 uM up to 120 mins by HPLC-MS/MS analysis; assay type: ADME, cell-based, Hepatocyte; details: 2 h
[22] = Volume of distribution in C57 Black mouse kidney at 10 mg/kg, iv; assay type: ADME, organism-based; how it was run: as §2
[23] = Tmax in C57 Black mouse spleen at 10 mg/kg, iv; assay type: ADME, organism-based; how it was run: as §2
[24] = Half life in human hepatocytes at 1 uM up to 120 mins by HPLC-MS/MS analysis; assay type: ADME, cell-based, Hepatocyte
[25] = Toxicity in C57BL/6 mouse at 10 mg/kg, iv or po; assay type: organism-based; details: in vivo
[26] = Half life in mouse plasma at 1 uM after 60 to 120 mins by HPLC-MS/MS analysis; assay type: ADME, cell-free; details: time 60-120 min
How it was run: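 Buffer containing test compound at 1 µM was mixed with human or mouse blood plasma and incubated at 37 °C for 60–120 min. Parent compound remaining gave the plasma half-life and the percentage stable at 2 h.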

[27] = Efflux ratio of apparent permeability in MDCK-MDR1 cells at 10 uM after 30 mins by LC-MS/MS analysis; assay type: ADME, cell-based, Canis lupus familiaris; details: dog
How it was run: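 hMDR1-MDCK monolayers on filters; compound at 10 µM final in DMEM (from 10 mM DMSO stock) with 10 µM propranolol internal standard in donor. Transfer measured apical-to-basolateral and basolateral-to-apical over 30 min; receiver samples by LC-MS/MS; n = 3.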

[28] = AUCinfinity in C57 Black mouse spleen at 10 mg/kg, iv; assay type: ADME, organism-based; parameters: time infinity, route intravenous, dose 10 mg/kg; how it was run: as §1
[29] = Cmax in C57 Black mouse muscle at 10 mg/kg, iv; assay type: ADME, organism-based, Muscle tissue; parameters: route intravenous, dose 10 mg/kg; how it was run: as §1
[30] = Half life in C57 Black mouse kidney at 10 mg/kg, po; assay type: ADME, organism-based; how it was run: as §2
[31] = AUCinfinity in C57 Black mouse plasma at 10 mg/kg, po; assay type: ADME, organism-based; parameters: route oral, time infinity, dose 10 mg/kg; how it was run: as §1
[32] = Half life in C57 Black mouse spleen at 10 mg/kg, po; assay type: ADME, organism-based; how it was run: as §2
[33] = Inhibition of NADH:ubiquinone oxidoreductase in rat liver mitochondria incubated for 3 mins
[34] = AUCinfinity in C57 Black mouse brain at 10 mg/kg, po; assay type: ADME, organism-based; parameters: route oral, time infinity, dose 10 mg/kg; how it was run: as §1
[35] = Cmax in C57 Black mouse kidney at 10 mg/kg, iv; assay type: ADME, organism-based; parameters: route intravenous, dose 10 mg/kg; how it was run: as §1
[36] = AUCall in C57 Black mouse liver at 10 mg/kg, po; assay type: ADME, organism-based; parameters: dose 10 mg/kg; how it was run: as §1
[37] = Volume of distribution in C57 Black mouse liver at 10 mg/kg, iv; assay type: ADME, organism-based; how it was run: as §2
[38] = Intrinsic clearance in human microsomes at 1 uM up to 120 mins by HPLC/MS-MS analysis; assay type: ADME, Microsome
[39] = Cmax in C57 Black mouse liver at 10 mg/kg, iv; assay type: ADME, organism-based; parameters: route intravenous, dose 10 mg/kg; how it was run: as §1
[40] = Cmax in C57 Black mouse brain at 10 mg/kg, po; assay type: ADME, organism-based; parameters: route oral, dose 10 mg/kg; how it was run: as §1
[41] = AUCall in C57 Black mouse plasma at 10 mg/kg, iv; assay type: ADME, organism-based; parameters: dose 10 mg/kg; how it was run: as §1
[42] = Lipophilicity, logP of compound; assay type: physicochemical; details: octanol/water
[43] = AUCall in C57 Black mouse spleen at 10 mg/kg, iv; assay type: ADME, organism-based; parameters: dose 10 mg/kg; how it was run: as §1

CYP3A4, sequence (P08684 whole entry): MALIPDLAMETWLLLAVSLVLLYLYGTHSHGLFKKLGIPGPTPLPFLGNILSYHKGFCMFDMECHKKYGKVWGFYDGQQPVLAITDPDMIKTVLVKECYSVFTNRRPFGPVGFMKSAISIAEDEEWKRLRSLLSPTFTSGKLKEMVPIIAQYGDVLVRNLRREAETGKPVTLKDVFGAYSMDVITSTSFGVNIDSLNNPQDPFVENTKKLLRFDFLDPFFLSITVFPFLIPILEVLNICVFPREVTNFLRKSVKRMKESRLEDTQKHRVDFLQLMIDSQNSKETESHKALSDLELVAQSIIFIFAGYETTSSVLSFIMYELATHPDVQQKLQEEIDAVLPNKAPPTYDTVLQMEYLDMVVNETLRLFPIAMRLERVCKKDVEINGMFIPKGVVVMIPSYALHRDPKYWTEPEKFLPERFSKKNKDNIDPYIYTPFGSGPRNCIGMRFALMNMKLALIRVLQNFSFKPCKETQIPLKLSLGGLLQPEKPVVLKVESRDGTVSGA

`O=C(CCCc1cccs1)N1CCN(c2ccc(C(F)(F)F)cc2)CC1` gave an AUC [1] of 1.22 µg·h/mL, an AUC(0-t) [2] of 0.32 µg·h/mL and an AUC(0-inf) [3] of 4.09 µg·h/mL. It also gave an AUC(0-inf) [4] of 0.107 µg·h/mL, a half-life [5] of 27 min and a half-life [6] of 27.6 min. The AUC [7] was 0.487 µg·h/mL, the Tmax [8] was 1.8 min and the Tmax [9] was 1.8 min. For the same compound, the half-life [10] was 66 min, the AUC [11] was 0.244 µg·h/mL and the half-life [12] was 60 min. It also gave a Tmax [13] of 1.8 min, an AUC [14] of 0.0773 µg·h/mL and an inhibition at 1 h (CYP3A4) of 80.2%. For the same compound, the AUC(0-inf) [15] was 0.531 µg·h/mL, the AUC(0-t) [16] was 4.05 µg·h/mL and the Cmax [17] was 0.787 µg/mL. It also gave a solubility thermodynamic at 24 h [18] of 4 µg/mL (≈ 10.5 µM), a CL [19] of 4.102 L/h/kg and an AUC(0-t) [20] of 0.24 µg·h/mL. The CLH [21] was 346 µL/min, the Vd [22] was 3.06 L/kg and the Tmax [23] was 1.8 min. The half-life at 1 µM [24] was 3 min, the Activity [25] was “Non-Toxic” and the half-life at 1 µM [26] was 327 min. It also gave an efflux ratio at 0.5 h, 10 µM [27] of 0.9, an AUC(0-inf) [28] of 0.475 µg·h/mL and a Cmax [29] of 0.165 µg/mL. For the same compound, the half-life [30] was 34.2 min, the AUC(0-inf) [31] was 0.523 µg·h/mL and the half-life [32] was 66 min. For the same compound, the IC50 [33] was 27 µM, the AUC(0-inf) [34] was 0.774 µg·h/mL and the Cmax [35] was 0.552 µg/mL. The AUC [36] was 4.05 µg·h/mL, the Vd [37] was 3.06 L/kg and the microsomal CLint at 1 µM [38] was 116 µL/min/mg. The Cmax [39] was 1.83 µg/mL, the Cmax [40] was 1.43 µg/mL and the AUC [41] was 0.24 µg·h/mL. For the same compound, the logP [42] was 4.79 and the AUC [43] was 0.463 µg·h/mL.
